The values below come from ChEMBL document CHEMBL3785055, “Arginine-linked neomycin B dimers: synthesis, rRNA binding, and resistance enzyme activity” (Medchemcomm, 2016).

Assay [1] deals with Escherichia coli. The assay is described as follows: Displacement of F-NEO from Escherichia coli rRNA A-site at 0.1 uM by fluorescence assay. A digest of the protocol:
(§1)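 Single-point competitive screen: compound at 0.1 μM added to 0.1 μM F-NEO:A-site RNA complex. Displacement read as emission increase over complex alone (ΔF), expressed as % of fluorescence of 0.1 μM F-NEO. Buffer 10 mM HEPES, 50 mM NaCl, 0.4 mM EDTA, pH 7.0; at least duplicates.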

For the next assay, the species on record is Homo sapiens. Briefly: Displacement of F-NEO from human rRNA A-site at 0.1 uM by fluorescence assay. A digest of the protocol: as §1
In a further assay the test system is Bacillus cereus. The assay is described as follows: Antibacterial activity against Bacillus cereus ATCC 11778 after 16 to 20 hrs by MTT assay. Type of assay: functional. The essentials: (§2)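 Strains grown in LB 24 h at 37 °C, 250 rpm; overnight culture diluted 1:1000, grown 4 h, diluted 1:1000 again and added to microplates. Incubation 16–20 h at 37 °C; growth read visually and with MTT (1 mg/mL).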
A general note: Formazan colour is commonly taken as a measure of viable cells.

The test system of assay [2] is Staphylococcus epidermidis. The assay is described as follows: Antibacterial activity against Staphylococcus epidermidis ATCC 12228 after 16 to 20 hrs by MTT assay. Type of assay: functional. The essentials: as §2
Assay [3] deals with Staphylococcus aureus. The assay is described as follows: Antibacterial activity against Staphylococcus aureus ATCC 25923 after 16 to 20 hrs by MTT assay. Type of assay: functional. A digest of the protocol: as §2
The nature of assay [4]: Displacement of F-NEO from Escherichia coli rRNA A-site by fluorescence assay.
Assay [5] can be described thus: Displacement of F-NEO from human rRNA A-site by fluorescence assay.
Assay [6] in a line: Selectivity factor, ratio of IC50 for human rRNA A-site to IC50 for Escherichia coli rRNA A-site. A digest of the protocol: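 Ratio from F-NEO displacement titrations, 0.002–2.0 μM compound against 0.1 μM F-NEO:A-site complex (485/535 nm). Measured IC50 stands in for the unmeasurable competition constants in Kd(human)/Kd(E. coli) = 5.75 × K(E. coli)/K(human). Buffer 10 mM HEPES, 50 mM NaCl, 0.4 mM EDTA, pH 7.0.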

The test system of assay [7] is Escherichia coli. The assay is described as follows: Activity at Escherichia coli AAC(3)-4 at 100 uM in presence of AcCoA by Ellmans method relative to NEO. The essentials:
(§3)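 Acetylation followed by Ellman's method at 412 nm, 2 mM DTNB, 100 μM compound, 25 °C, triplicate, rates normalized to NEO. AcCoA 500 μM for Eis, 150 μM for AAC(3)-IV; enzyme 0.5 μM for Eis, 0.125 μM for AAC(3)-IV; 50 mM buffer.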
In general terms: Ellman's reagent forms a yellow product with free thiols.

Assay [8] relates to Staphylococcus aureus. The assay is described as follows: Activity at Staphylococcus aureus APH(2'')-1a at 100 uM in presence of […] by […] relative to NEO.
The test system of assay [9] is Mycobacterium tuberculosis. The assay is described as follows: Activity at Mycobacterium tuberculosis AAC(2')-1c at 100 uM in presence of AcCoA by Ellmans method relative to NEO. The essentials:
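N-acetylation by AAC(2')-Ic (0.125 μM enzyme) of 100 μM compound with 150 μM AcCoA and 2 mM DTNB in 100 mM buffer, 25 °C. Thiol release followed at 412 nm (ε = 14,150 M⁻¹cm⁻¹). Rates normalized to neomycin B, triplicate.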

Assay [10] has as its system Staphylococcus aureus. The assay is described as follows: Activity at Staphylococcus aureus AAC(6')-1e/APH(2'')-1a in presence of AcCoA by Ellmans method relative to NEO.
The nature of assay [11]: Activity at APH(3')-1a (unknown origin) at 100 uM in presence of […] by […] relative to NEO.
Assay [12] is described as follows: Activity at Eis (unknown origin) at 100 uM in presence of AcCoA by Ellmans method relative to NEO. A digest of the protocol: as §3

A word on the MIC: it is the lowest concentration found to suppress growth. A high value points to a less susceptible organism. Usually IC50 stands for the point on the concentration scale where inhibition reaches its midpoint.

Converted amounts (≈) assume the structure as drawn. The source made the active and inactive calls. The rule behind the calls is not given here.

`N=C(N)NCCC[C@H](N)C(=O)NCCCn1cc(-c2cccc(-c3cn(CCCNC(=O)[C@@H](N)CCCNC(=N)N)nn3)c2)nn1`: the result in the assay on Escherichia coli [1] and in the assay filed under Homo sapiens was inactive.
Consider `NC[C@@H]1O[C@@H](O[C@H]2[C@H](O[C@H]3O[C@@H](Cn4cc(-c5cc(C(=O)O)cc(-c6cn(C[C@H]7O[C@@H](O[C@@H]8[C@@H](O)[C@H](N)C[C@H](N)[C@H]8O[C@@H]8O[C@@H](CN)[C@H](O)[C@@H](O)[C@@H]8N)[C@H](O)[C@@H]7O[C@H]7O[C@@H](CN)[C@@H](O)[C@H](O)[C@H]7N)nn6)c5)nn4)[C@H](O[C@H]4O[C@@H](CN)[C@@H](O)[C@H](O)[C@H]4N)[C@@H]3O)[C@@H](O)[C@H](N)C[C@@H]2N)[C@@H](N)[C@H](O)[C@H]1O` (stereo in doubt), for which the MIC against Bacillus cereus was found to be 3 µM (≈ 4.35 µg/mL); in assay [2] it was 13 µM (≈ 18.8 µg/mL); in the assay on Staphylococcus aureus [3] it was 13 µM (≈ 18.8 µg/mL). Also, the IC50 stood at 51 µM in assay [4] and 50 µM in assay [5]. The Ratio IC50 in assay [6] worked out at 5.6. Further, in the assay with Escherichia coli [7], the outcome was Active. For the same molecule, the result (with Staphylococcus aureus [8]; in [9]; with Staphylococcus aureus [10]; in assay [11]; in assay [12]) was inactive.
With `N=C(N)NCCC[C@H](NC(=O)CNC(=O)c1cc(-c2cn(C[C@H]3O[C@@H](O[C@@H]4[C@@H](O)[C@H](N)C[C@H](N)[C@H]4O[C@H]4O[C@H](CN)[C@@H](O)[C@H](O)[C@H]4N)[C@H](O)[C@@H]3O[C@H]3O[C@@H](CN)[C@@H](O)[C@H](O)[C@H]3N)nn2)cc(-c2cn(C[C@H]3O[C@@H](O[C@H]4[C@H](O)[C@@H](N)C[C@@H](N)[C@@H]4O[C@@H]4O[C@@H](CN)[C@H](O)[C@@H](O)[C@@H]4N)[C@H](O)[C@@H]3O[C@H]3O[C@@H](CN)[C@@H](O)[C@H](O)[C@H]3N)nn2)c1)C(N)=O` (stereo in doubt), the MIC against Bacillus cereus is 1.6 µM (≈ 2.66 µg/mL); in assay [2], greater than 50 µM; in the assay on Staphylococcus aureus [3] it was 50 µM (≈ 83.1 µg/mL). For the same molecule, the IC50 in [4] worked out at 62 µM; in assay [5], 58 µM. For the same molecule, the Ratio IC50 in [6] was 5.3. Moreover, in the assay with Escherichia coli [7], the result was Active. For the same molecule, the outcome (in the assay with Staphylococcus aureus [8]; in assay [9]; with Staphylococcus aureus [10]; in assay [11]; in [12]) was inactive.
Regarding `N=C(N)NCCC[C@@H](NC(=O)c1cc(-c2cn(C[C@@H]3O[C@H](O[C@@H]4[C@@H](O)[C@H](N)C[C@H](N)[C@H]4O[C@@H]4O[C@@H](CN)[C@H](O)[C@@H](O)[C@@H]4N)[C@@H](O)[C@H]3O[C@H]3O[C@@H](CN)[C@@H](O)[C@H](O)[C@H]3N)nn2)cc(-c2cn(C[C@H]3O[C@@H](O[C@@H]4[C@@H](O)[C@H](N)C[C@H](N)[C@H]4O[C@@H]4O[C@@H](CN)[C@H](O)[C@@H](O)[C@@H]4N)[C@H](O)[C@@H]3O[C@H]3O[C@@H](CN)[C@@H](O)[C@H](O)[C@H]3N)nn2)c1)C(N)=O` (stereo in doubt), the MIC was 3 µM (≈ 4.81 µg/mL) against Bacillus cereus, greater than 50 µM in [2] and greater than 50 µM against Staphylococcus aureus [3]. The IC50 in assay [4] turned out to be 55 µM; in assay [5] it was 71 µM. Also, the Ratio IC50 in assay [6] amounted to 7.4. The Activity with Escherichia coli [7] is 30%. The outcome (with Staphylococcus aureus [8]; in assay [9]; in the assay on Staphylococcus aureus [10]; in assay [11]; in [12]) was inactive.
